Results: ChEMBL document CHEMBL3091443, “Synthesis of novel 7-substituted pyrido[2',3':4,5]furo[3,2-d]pyrimidin-4-amines and their N-aryl analogues and evaluation of their inhibitory activity against Ser/Thr kinases” (Bioorg Med Chem Lett, 2013)

Legend:
[1] = Inhibition of pig brain CK1delta/epsilon using RRKHAAIGpSAYSITA as substrate after 30 mins by scintillation counting analysis; design: species or system Sus scrofa
Method in brief: (§1)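 Compounds were screened first at 10 µM final; those giving under 50% inhibition were scored as IC50 >10 µM, and the rest were taken to IC50 determination (µM). Kinase activities were assayed in triplicate, with standard deviation of single data points typically below 10%. Assay procedures are cited to earlier reports.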

[2] = biological target: Dual specificity tyrosine-phosphorylation-regulated kinase 1A (Rattus norvegicus, UniProt Q63470); assay: Inhibition of rat recombinant GST-tagged DYRK1A expressed in Escherichia coli using KKISGRLSPIMTEQ as substrate after 30 mins by scintillation counting analysis; method in brief: as §1
[3] = biological target: Dual specificity protein kinase CLK1 (Homo sapiens, UniProt P49759); assay: Inhibition of human recombinant GST-tagged CLK1 expressed in Escherichia coli using GRSRSRSRSRSR as substrate; method in brief: as §1
[4] = biological target: Cyclin-dependent kinase 5/CDK5 activator 1 (Homo sapiens, UniProt Q00535); assay: Inhibition of human recombinant CDK5/p25 using [gamma-33P]ATP as substrate after 30 mins by scintillation counting analysis; format: protein-complex assay; method in brief: as §1
[5] = biological target: Glycogen synthase kinase-3 (Sus scrofa, UniProt B2LUN4+I6LNT8); assay: Inhibition of pig brain GSK3alpha/beta using YRRAAVPPSPSLSRHSSPHQpSEDEEE as substrate after 30 mins by scintillation counting analysis
Method in brief: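 Screened first at 10 μM final; compounds giving under 50% inhibition at that level were recorded as IC50 >10 μM. Kinase activity was assayed in triplicate, and IC50 values are reported in μM.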

Chain of Dual specificity protein kinase CLK1 (P49759 whole entry): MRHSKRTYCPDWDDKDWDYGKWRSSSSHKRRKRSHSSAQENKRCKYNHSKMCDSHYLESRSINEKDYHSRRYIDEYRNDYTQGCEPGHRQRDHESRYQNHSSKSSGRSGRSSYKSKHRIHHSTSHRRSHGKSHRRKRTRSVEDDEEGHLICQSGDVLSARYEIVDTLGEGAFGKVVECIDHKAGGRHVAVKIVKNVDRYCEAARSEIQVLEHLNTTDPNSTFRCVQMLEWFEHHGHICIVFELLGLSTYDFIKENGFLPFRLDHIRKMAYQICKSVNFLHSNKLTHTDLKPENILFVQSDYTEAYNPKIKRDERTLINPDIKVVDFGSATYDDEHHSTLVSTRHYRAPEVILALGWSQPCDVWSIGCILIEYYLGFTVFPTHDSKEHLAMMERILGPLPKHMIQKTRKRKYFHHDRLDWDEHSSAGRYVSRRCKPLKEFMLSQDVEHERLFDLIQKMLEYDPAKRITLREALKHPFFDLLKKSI
Chain of Cyclin-dependent kinase 5/CDK5 activator 1 (Q00535 whole entry): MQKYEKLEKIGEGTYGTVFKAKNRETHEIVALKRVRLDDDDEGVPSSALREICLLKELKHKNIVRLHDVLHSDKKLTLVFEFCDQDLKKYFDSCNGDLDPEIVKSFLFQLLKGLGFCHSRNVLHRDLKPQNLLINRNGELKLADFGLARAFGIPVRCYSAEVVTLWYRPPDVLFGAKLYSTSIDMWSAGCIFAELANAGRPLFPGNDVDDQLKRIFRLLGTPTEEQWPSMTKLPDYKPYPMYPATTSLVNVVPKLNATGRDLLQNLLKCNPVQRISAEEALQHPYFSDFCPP
Chain of Cyclin-dependent kinase 5/CDK5 activator 1 (Q15078 whole entry, further chain): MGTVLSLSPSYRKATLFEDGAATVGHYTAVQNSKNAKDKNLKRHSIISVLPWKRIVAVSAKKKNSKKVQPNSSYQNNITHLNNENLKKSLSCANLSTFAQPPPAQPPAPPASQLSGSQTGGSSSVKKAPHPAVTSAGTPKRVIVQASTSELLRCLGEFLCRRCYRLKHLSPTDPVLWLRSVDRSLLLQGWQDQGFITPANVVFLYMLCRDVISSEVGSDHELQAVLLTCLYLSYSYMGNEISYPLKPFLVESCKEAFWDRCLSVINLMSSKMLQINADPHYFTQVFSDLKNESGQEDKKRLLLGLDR

Compound	IC50 [1] [µM]	IC50 [2] [µM]	IC50 [3] [µM]	IC50 [4] [µM]	IC50 [5] [µM]
c1nc(Nc2ccc3c(c2)OCO3)c2oc3cc(-c4ccc5c(c4)OCO5)cnc3c2n1	> 10	> 10	> 10	> 10	> 10
Nc1ncnc2c1oc1cc(-c3cccc(Cl)c3)cnc12	> 10	> 10	1	> 10	> 10
Nc1ncnc2c1oc1cc(-c3ccc(Cl)c(Cl)c3)cnc12	> 10	> 10	> 10	> 10	> 10
Nc1ncnc2c1oc1cc(-c3ccc(Cl)cc3Cl)cnc12	> 10	0.6	0.049	> 10	> 10
Nc1ncnc2c1oc1cc(-c3ccc4c(c3)OCO4)cnc12	> 10	2.3	0.32	> 10	> 10
c1ccc(Nc2ncnc3c2oc2cc(-c4ccc5c(c4)OCO5)cnc23)cc1	> 10	> 10	> 10	> 10	> 10
Cc1ccc(Nc2ncnc3c2oc2cc(-c4ccc5c(c4)OCO5)cnc23)cc1	> 10	> 10	> 10	> 10	> 10
COc1ccc(Nc2ncnc3c2oc2cc(-c4ccc5c(c4)OCO5)cnc23)cc1	> 10	> 10	> 10	> 10	> 10
COc1ccc(Nc2ncnc3c2oc2cc(-c4ccc5c(c4)OCO5)cnc23)cc1OC	> 10	> 10	> 10	> 10	> 10
COc1cc(Nc2ncnc3c2oc2cc(-c4ccc5c(c4)OCO5)cnc23)cc(OC)c1OC	> 10	> 10	> 10	> 10	> 10
Clc1ccc(Nc2ncnc3c2oc2cc(-c4ccc5c(c4)OCO5)cnc23)cc1Cl	> 10	> 10	> 10	> 10	> 10
Clc1ccc(Nc2ncnc3c2oc2cc(-c4ccc5c(c4)OCO5)cnc23)cc1	> 10	> 10	> 10	> 10	> 10
Fc1ccc(Nc2ncnc3c2oc2cc(-c4ccc5c(c4)OCO5)cnc23)cc1Cl	> 10	> 10	> 10	> 10	> 10
Nc1ncnc2c1oc1cccnc12	> 10	> 10	> 10	> 10	> 10
c1ccc(Nc2ncnc3c2oc2cccnc23)cc1	> 10	> 10	> 10	> 10	> 10
COc1ccc(Nc2ncnc3c2oc2cccnc23)cc1	> 10	> 10	> 10	> 10	> 10
COc1ccc(Nc2ncnc3c2oc2cccnc23)cc1OC	> 10	> 10	> 10	> 10	> 10
COc1cc(Nc2ncnc3c2oc2cccnc23)cc(OC)c1	> 10	> 10	> 10	> 10	> 10
COc1cc(Nc2ncnc3c2oc2cccnc23)cc(OC)c1OC	> 10	> 10	> 10	> 10	> 10
c1cnc2c(c1)oc1c(Nc3ccc4c(c3)OCO4)ncnc12	> 10	> 10	> 10	> 10	> 10
C1=COc2cc(Nc3ncnc4c3oc3cccnc34)ccc2O1	> 10	> 10	> 10	> 10	> 10
Fc1ccc(Nc2ncnc3c2oc2cccnc23)cc1Cl	> 10	> 10	> 10	> 10	> 10
Fc1cc(Br)ccc1Nc1ncnc2c1oc1cccnc12	> 10	> 10	> 10	> 10	> 10
Nc1ncnc2c1oc1cc(-c3ccccc3)cnc12	> 10	3.1	0.69	> 10	> 10
Cc1ccc(-c2cnc3c(c2)oc2c(N)ncnc23)cc1	> 10	4.4	0.61	> 10	> 10
COc1ccc(-c2cnc3c(c2)oc2c(N)ncnc23)cc1	> 10	> 10	> 10	> 10	> 10
